Laboratory results taken from ChEMBL document CHEMBL3286354, “9- and 11-Substituted 4-azapaullones are potent and selective inhibitors of African trypanosoma” (Eur J Med Chem, 2014).
One block for each molecule: values may come before it.

Tests used:
[1] = Toxicity in mouse macrophages at 59 uM after 24 hrs by xCELLingence assay relative to control; format: cell-based; settings: macrophage
In short: (§1)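 Mouse bone marrow-derived macrophages were seeded at 7.5×10^4 per well in DMEM with 2 mM L-glutamine and 10% heat-inactivated FCS for 24 h. They were then exposed for 24 h to each compound at its highest soluble concentration. Impedance (cell index) was read every 30 min. % toxicity = 100 − (cell index compound / cell index medium × 100).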

[2] = target: T1, Trypanothione synthetase (Trypanosoma brucei brucei) (UniProt Q86MC2); assay: Inhibition of Trypanosoma brucei brucei trypanothione synthetase assessed as residual activity at 30 uM after 15 mins incubation by Biomol Green phosphate release absorbance assay
T1 sequence (whole entry): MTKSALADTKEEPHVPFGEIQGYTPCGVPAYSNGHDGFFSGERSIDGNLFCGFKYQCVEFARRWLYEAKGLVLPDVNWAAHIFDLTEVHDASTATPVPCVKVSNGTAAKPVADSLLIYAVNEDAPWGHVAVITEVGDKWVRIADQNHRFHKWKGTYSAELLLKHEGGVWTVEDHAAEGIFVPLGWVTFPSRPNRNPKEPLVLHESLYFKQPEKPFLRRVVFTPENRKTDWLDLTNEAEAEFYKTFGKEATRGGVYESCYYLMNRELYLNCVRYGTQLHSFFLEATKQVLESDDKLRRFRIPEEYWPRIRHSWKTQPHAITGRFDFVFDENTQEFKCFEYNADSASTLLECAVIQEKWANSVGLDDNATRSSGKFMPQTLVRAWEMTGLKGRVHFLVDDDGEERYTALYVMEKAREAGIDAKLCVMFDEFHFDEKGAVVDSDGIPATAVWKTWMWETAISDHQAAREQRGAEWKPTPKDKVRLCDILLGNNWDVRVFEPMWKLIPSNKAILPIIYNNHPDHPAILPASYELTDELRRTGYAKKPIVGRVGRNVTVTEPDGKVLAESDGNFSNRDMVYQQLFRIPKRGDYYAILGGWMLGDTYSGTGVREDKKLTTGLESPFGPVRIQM

[3] = tested on: Trypanosoma brucei brucei; assay: Antitrypanosomal activity against Trypanosoma brucei brucei 427 assessed as viability at 30 uM after 24 hrs by Flow cytometry relative to control; format: functional
In short: (§2)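 Single-concentration primary screen on infective T. b. brucei 427, seeded at 5×10^5 cells/mL in HMI-9/10% FBS, 37 °C, 5% CO2, for 24 h. Live cells were counted by flow cytometry with propidium iodide gating over a fixed 60 s acquisition. % viability is relative to the DMSO proliferation control. Triplicates; error as 2 SD.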

[4] = Toxicity in mouse macrophages at 10 uM after 24 hrs by xCELLingence assay relative to control; format: cell-based; settings: macrophage; in short: as §1
[5] = tested on: Trypanosoma brucei brucei; assay: Antitrypanosomal activity against Trypanosoma brucei brucei 427 assessed as viability after 24 hrs by Flow cytometry; format: functional, organism-based; settings: Trypanosoma brucei, 427, 24 h
In short: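 Infective bloodstream T. b. brucei 427 (cell line 449 carrying a redox biosensor) in HMI-9 with 10% FBS at 37 °C, 5% CO2. Cells were seeded at 5×10^5 cells/mL with two-fold serial dilutions from DMSO stocks and incubated 24 h. Viability was by propidium iodide exclusion flow cytometry. EC50 came from a sigmoidal Boltzmann fit or non-linear extrapolation, with error as 2 SD.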

[6] = tested on: Trypanosoma brucei brucei; assay: Antitrypanosomal activity against Trypanosoma brucei brucei 427 assessed as viability at 5 uM after 24 hrs by Flow cytometry relative to control; format: functional; in short: as §2
[7] = Toxicity in mouse macrophages at 24 uM after 24 hrs by xCELLingence assay relative to control; format: cell-based; settings: macrophage; in short: as §1
[8] = Toxicity in mouse macrophages at 12 uM after 24 hrs by xCELLingence assay relative to control; format: cell-based; settings: macrophage; in short: as §1
[9] = Toxicity in mouse macrophages at 26 uM after 24 hrs by xCELLingence assay relative to control; format: cell-based; settings: macrophage; in short: as §1
[10] = target: Dual specificity tyrosine-phosphorylation-regulated kinase 1A (Homo sapiens, UniProt Q13627); assay: Inhibition of human recombinant DYRK1A
In short: (§3)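 Radiometric kinase assays in buffer A (10 mM MgCl2, 1 mM EGTA, 1 mM DTT, 25 mM Tris-HCl pH 7.5, heparin) or buffer B, with ATP, 30 min at 30 °C. Products were captured on P81 phosphocellulose, washed in 1% phosphoric acid and scintillation counted. Activity is % of the uninhibited control. Substrates: histone H1 for CDK2/CDK5 (BSA added for CDK5), CDK7/9-Tide for CDK9, RS peptide for DYRK1A/CLK1, GS-1 for GSK-3, CKS peptide for CK1.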

[11] = target: Cyclin-dependent kinase 2/cyclin E1 (Homo sapiens, UniProt P24941); assay: Inhibition of human recombinant CDK2/cyclin E; format: protein-complex assay; in short: as §3
[12] = Inhibition of starfish CDK1/cyclinB using histone H1 substrate
[13] = target: Dual specificity protein kinase CLK1 (Mus musculus, UniProt P22518); assay: Inhibition of mouse recombinant CLK1; in short: as §3
[14] = Inhibition of pig brain CK1 delta/epsilon using CKS peptide substrate; design: species or system Sus scrofa; in short: as §3
[15] = target: CDK9/cyclin T1 (Homo sapiens, UniProt P50750); assay: Inhibition of human recombinant CDK9/cyclin T; format: protein-complex assay; in short: as §3
[16] = target: Cyclin-dependent kinase 5/CDK5 activator 1 (Homo sapiens, UniProt Q00535); assay: Inhibition of human recombinant CDK5/p25; format: protein-complex assay; in short: as §3
[17] = target: Glycogen synthase kinase-3 (Sus scrofa, UniProt B2LUN4+I6LNT8); assay: Inhibition of pig brain GSK-3alpha/beta using GS-1 peptide substrate; in short: as §3
[18] = Toxicity in mouse macrophages at 60 uM after 24 hrs by xCELLingence assay relative to control; format: cell-based; settings: macrophage; in short: as §1
[19] = Toxicity in mouse macrophages at 48 uM after 24 hrs by xCELLingence assay relative to control; format: cell-based; settings: macrophage; in short: as §1
[20] = Toxicity in mouse macrophages at 54 uM after 24 hrs by xCELLingence assay relative to control; format: cell-based; settings: macrophage; in short: as §1
[21] = Toxicity in mouse macrophages at 5 uM after 24 hrs by xCELLingence assay relative to control; format: cell-based; settings: macrophage; in short: as §1
[22] = Toxicity in mouse macrophages at 58 uM after 24 hrs by xCELLingence assay relative to control; format: cell-based; settings: macrophage; in short: as §1
[23] = Toxicity in mouse macrophages at 56 uM after 24 hrs by xCELLingence assay relative to control; format: cell-based; settings: macrophage; in short: as §1
[24] = Toxicity in mouse macrophages at 29 uM after 24 hrs by xCELLingence assay relative to control; format: cell-based; settings: macrophage; in short: as §1

Sequence of Cyclin-dependent kinase 5/CDK5 activator 1 (Q00535 whole entry): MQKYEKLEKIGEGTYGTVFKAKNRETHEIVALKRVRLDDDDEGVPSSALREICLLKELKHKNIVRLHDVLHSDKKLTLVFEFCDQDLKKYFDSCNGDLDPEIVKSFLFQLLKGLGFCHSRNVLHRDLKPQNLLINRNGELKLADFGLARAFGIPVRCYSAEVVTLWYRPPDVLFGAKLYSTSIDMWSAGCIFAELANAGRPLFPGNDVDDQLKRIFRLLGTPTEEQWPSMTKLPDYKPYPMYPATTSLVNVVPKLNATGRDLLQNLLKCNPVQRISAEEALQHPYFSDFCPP
Sequence of Cyclin-dependent kinase 5/CDK5 activator 1 (Q15078 whole entry, further chain): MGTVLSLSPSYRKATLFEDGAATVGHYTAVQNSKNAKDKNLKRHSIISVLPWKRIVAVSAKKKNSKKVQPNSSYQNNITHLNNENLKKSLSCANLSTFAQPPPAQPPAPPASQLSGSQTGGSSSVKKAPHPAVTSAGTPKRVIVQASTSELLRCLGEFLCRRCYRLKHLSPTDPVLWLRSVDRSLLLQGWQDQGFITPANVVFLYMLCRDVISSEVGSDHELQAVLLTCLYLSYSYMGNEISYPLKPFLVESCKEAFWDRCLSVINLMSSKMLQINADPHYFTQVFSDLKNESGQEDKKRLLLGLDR
Sequence of CDK9/cyclin T1 (O60563 whole entry): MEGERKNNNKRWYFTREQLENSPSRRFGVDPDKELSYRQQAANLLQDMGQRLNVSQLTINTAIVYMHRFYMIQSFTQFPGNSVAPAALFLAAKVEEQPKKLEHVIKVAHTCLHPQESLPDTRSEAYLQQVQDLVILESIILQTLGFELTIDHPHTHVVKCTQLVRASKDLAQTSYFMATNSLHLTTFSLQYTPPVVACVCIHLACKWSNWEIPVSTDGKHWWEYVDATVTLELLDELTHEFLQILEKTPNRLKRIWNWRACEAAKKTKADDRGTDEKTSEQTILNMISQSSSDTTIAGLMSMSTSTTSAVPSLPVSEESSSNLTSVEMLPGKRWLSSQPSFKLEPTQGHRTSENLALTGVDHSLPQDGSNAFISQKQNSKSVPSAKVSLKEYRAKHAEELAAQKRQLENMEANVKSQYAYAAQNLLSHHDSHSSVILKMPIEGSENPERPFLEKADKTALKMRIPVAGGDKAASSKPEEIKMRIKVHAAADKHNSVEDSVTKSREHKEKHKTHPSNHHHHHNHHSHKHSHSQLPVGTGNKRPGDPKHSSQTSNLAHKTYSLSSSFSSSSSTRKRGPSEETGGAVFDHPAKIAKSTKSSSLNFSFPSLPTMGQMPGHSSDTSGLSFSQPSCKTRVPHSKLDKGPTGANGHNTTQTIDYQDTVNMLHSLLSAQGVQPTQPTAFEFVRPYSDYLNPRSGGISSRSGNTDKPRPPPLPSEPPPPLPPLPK
Sequence of CDK9/cyclin T1 (P50750 whole entry): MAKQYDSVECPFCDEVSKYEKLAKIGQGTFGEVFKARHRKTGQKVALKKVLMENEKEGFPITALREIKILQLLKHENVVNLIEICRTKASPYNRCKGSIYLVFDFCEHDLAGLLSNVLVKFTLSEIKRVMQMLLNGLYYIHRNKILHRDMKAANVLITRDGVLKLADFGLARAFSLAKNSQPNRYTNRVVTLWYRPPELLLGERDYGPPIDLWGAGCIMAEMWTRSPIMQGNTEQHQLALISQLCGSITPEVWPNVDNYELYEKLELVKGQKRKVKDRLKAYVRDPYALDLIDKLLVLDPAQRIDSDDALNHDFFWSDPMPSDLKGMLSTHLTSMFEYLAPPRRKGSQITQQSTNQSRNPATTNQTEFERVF
Sequence of Dual specificity protein kinase CLK1 (P22518 whole entry): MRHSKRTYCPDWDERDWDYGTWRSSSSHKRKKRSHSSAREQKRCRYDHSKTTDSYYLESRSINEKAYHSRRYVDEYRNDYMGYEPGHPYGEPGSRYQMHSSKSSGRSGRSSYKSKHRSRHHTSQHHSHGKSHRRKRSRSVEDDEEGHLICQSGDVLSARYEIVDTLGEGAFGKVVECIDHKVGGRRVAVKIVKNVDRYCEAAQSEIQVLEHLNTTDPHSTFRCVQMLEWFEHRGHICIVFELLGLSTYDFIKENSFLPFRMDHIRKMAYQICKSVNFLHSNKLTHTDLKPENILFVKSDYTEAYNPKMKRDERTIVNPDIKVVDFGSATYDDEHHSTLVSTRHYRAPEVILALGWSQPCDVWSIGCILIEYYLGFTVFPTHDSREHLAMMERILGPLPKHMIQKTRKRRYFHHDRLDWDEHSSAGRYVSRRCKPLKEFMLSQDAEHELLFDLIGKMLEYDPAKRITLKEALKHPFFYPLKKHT

- Activity [2]: 91.5%
SMILES: CCN(CC)C(=O)/C=C/c1ccc2[nH]c3c(c2c1)CC(=O)Nc1ncccc1-3
- Activity [1]: < 0%
- Activity [3]: 22.1%

- Activity [2]: 96.7%
SMILES: O=C1Cc2c([nH]c3ccc(I)cc23)-c2cccnc2N1
- Activity [4]: 12.3%
- Activity [3]: 72.1%

- Activity [2]: 61.9%
SMILES: O=C1Cc2c([nH]c3ccc(/C=C/C(=O)c4ccccc4)cc23)-c2cccnc2N1
- Activity [6]: 54%
- Activity [9]: 7.6%

- Activity [2]: 79.8%
SMILES: O=C1Cc2c([nH]c3ccc(/C=C/C(=O)c4ccc(Cl)cc4)cc23)-c2cccnc2N1
- Activity [6]: 38.4%
- Activity [19]: 4.73%

- Activity [2]: 90.2%
SMILES: O=C1Cc2c([nH]c3ccc(/C=C/C(=O)c4ccco4)cc23)-c2cccnc2N1
- Activity [20]: 17.6%
- Activity [3]: 21.9%

- Activity [2]: 112%
SMILES: O=C1Cc2c([nH]c3c(I)cccc23)-c2cccnc2N1
- Activity [3]: 61.3%
- Activity [21]: 4.4%

The next lines start with the molecule.

SMILES: O=C(/C=C/c1cccc2c3c([nH]c12)-c1cccnc1NC(=O)C3)NCc1ccccc1
- EC50 [5]: 0.45 µM
- Activity [2]: 81.8%
- Activity [6]: < 10%
- Activity [7]: 4.16%

SMILES: COc1ccc(C(=O)/C=C/c2ccc3[nH]c4c(c3c2)CC(=O)Nc2ncccc2-4)cc1
- Activity [2]: 77.6%
- Activity [8]: 20.3%
- Activity [6]: 44.5%

SMILES: O=C(/C=C/c1cccc2c3c([nH]c12)-c1cccnc1NC(=O)C3)Nc1ccccc1
- EC50 [5]: 0.12 µM
- IC50 [10]: > 10 µM
- IC50 [11]: > 10 µM
- Activity [2]: 94.6%
- Activity [6]: < 10%
- IC50 [12]: > 10 µM
- IC50 [13]: > 10 µM
- IC50 [14]: 0.49 µM
- IC50 [15]: > 10 µM
- IC50 [16]: > 10 µM
- IC50 [17]: > 10 µM
- Activity [18]: 74.7%

SMILES: O=C1Cc2c([nH]c3c(/C=C/C(=O)c4ccccc4)cccc23)-c2cccnc2N1
- EC50 [5]: 0.18 µM
- IC50 [10]: > 10 µM
- IC50 [11]: > 10 µM
- Activity [2]: 91.1%
- Activity [6]: < 10%
- IC50 [12]: > 10 µM
- Activity [9]: 28.3%
- IC50 [13]: > 10 µM
- IC50 [14]: > 10 µM
- IC50 [15]: > 10 µM
- IC50 [16]: > 10 µM
- IC50 [17]: > 10 µM

SMILES: O=C(/C=C/c1ccc2[nH]c3c(c2c1)CC(=O)Nc1ncccc1-3)Nc1ccccc1
- EC50 [5]: 2.5 µM
- Activity [2]: 68.1%
- Activity [6]: < 10%
- Activity [22]: < 0%

SMILES: COc1ccc(C(=O)/C=C/c2cccc3c4c([nH]c23)-c2cccnc2NC(=O)C4)cc1
- Activity [2]: 80.4%
- Activity [19]: 16.5%
- Activity [3]: 79.9%

SMILES: O=C1Cc2c([nH]c3c(/C=C/C(=O)c4ccc(Cl)cc4)cccc23)-c2cccnc2N1
- Activity [2]: 73.2%
- Activity [8]: 9.2%
- Activity [6]: 74.6%

SMILES: CCN(CC)C(=O)/C=C/c1cccc2c3c([nH]c12)-c1cccnc1NC(=O)C3
- Activity [2]: 102%
- Activity [3]: 81.6%
- Activity [23]: < 0%

SMILES: O=C(/C=C/c1ccc2[nH]c3c(c2c1)CC(=O)Nc1ncccc1-3)NCc1ccccc1
- Activity [2]: 67.5%
- Activity [6]: 12.1%
- Activity [24]: < 0%
